Compound activity (PubChem BioAssay)
An excerpt weighted towards active compounds, which were near 2% of everything screened.
FID counter: fluorescent intercalator displacement, NS3 helicase counter-screen | DNA fluorescent intercalator displacement, fluorescence | inhibition, % at 7.9 µM | 290,000 compounds, 0.17% hits; in the data active = inhibition above about 37%;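 also: 0% = vehicle and 100% = reference compound; higher means more ethidium bromide displaced from hairpin DNA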
EBNA-1 inhibitor: blocks EBNA-1 binding to DNA; AID 1950; EBNA-1 DNA binding, fluorescence polarization; inhibition, % at 14.8 µM; 300,000 compounds, 0.34% hits; in the data active = inhibition above about 28%
NS3 helicase inh: blocks Hepatitis C virus NS3 helicase unwinding; NS3 helicase DNA unwinding, Cy5 molecular beacon fluorescence; inhibition, % at 10.9 µM; 290,000 compounds, 0.56% hits; AID 1800;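 active = inhibition above the mean of all tested compounds plus 3 SD, set per campaign, cut at about 35% in these data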;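 also: 0% = DMSO wells and 100% = thioflavine S control wells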
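Measured by: Cy5 fluorescence, 0 and 60 min reads / Assay system: NS3 helicase fragment of HCV / Control set: low DMSO, high thioflavine S at 110 µM / Times: 1 h reaction at 25 °C, ATP-initiated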
ZTA DNA inh: ZTA (EBV) inhibition in EBNA-1 counter-screen | 320,000 compounds, 0.15% hits | AID 2234 | P03206 | inhibition, % at 11 µM | ZTA-DNA binding, fluorescence polarization; in the data active = inhibition above about 33%
Target sequence (P03206 whole entry, looked up): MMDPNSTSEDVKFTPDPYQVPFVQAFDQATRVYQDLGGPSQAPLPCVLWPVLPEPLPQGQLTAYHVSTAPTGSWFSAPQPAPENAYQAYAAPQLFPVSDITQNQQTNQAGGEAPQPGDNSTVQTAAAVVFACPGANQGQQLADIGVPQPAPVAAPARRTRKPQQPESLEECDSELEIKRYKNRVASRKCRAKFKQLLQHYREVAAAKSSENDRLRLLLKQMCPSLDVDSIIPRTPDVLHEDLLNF
GPR7 antagonist: blocks human GPR7 receptor signaling. GPR7-expressing cells, fluorescence antagonist assay. inhibition, % at 4.4 µM. 290,000 compounds, 1.1% hits; in the data active = inhibition above about 16%, passing the limit was not always enough;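 also: cells stimulated with the agonist NPW; 0% = agonist with vehicle and 100% = vehicle without agonist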
Target sequence (P48145 whole entry, looked up): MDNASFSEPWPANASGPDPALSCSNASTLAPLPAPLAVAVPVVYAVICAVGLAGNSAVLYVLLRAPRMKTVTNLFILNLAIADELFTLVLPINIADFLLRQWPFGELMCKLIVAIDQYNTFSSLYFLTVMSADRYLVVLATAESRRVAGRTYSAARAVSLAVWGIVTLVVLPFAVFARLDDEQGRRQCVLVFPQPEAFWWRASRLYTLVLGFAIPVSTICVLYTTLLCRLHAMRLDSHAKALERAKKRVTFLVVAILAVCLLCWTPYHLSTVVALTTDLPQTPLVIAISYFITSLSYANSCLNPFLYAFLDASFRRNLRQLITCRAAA
GPR7 antag conf: human GPR7 antagonism, confirmation assay; shares compounds with GPR7 antagonist; GPR7-expressing cells, calcium fluorescence antagonist mode; inhibition, % at 4.4 µM; 2,400 compounds, 52% hits; AID 1952; in the data active = inhibition above about 24%;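 also: stimulated with the GPR7 agonist NPW; 0% = agonist plus vehicle and 100% = vehicle alone without agonist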
MCHR1 antagonist: counter-screen for GPR7 antagonists: antagonists of human MCHR1; shares compounds with GPR7 antagonist; MCHR1-expressing cells, fluorescence antagonist assay; 2,400 compounds, 62% hits; inhibition, % at 4.4 µM; AID 2148; in the data active = inhibition above about 22%;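 also: 0% = vehicle with agonist and 100% = vehicle without agonist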
The depositor's hits bear a star; x = no result given.

SMILES	FID counter	EBNA-1 inhibitor	NS3 helicase inh	ZTA DNA inh	GPR7 antagonist	GPR7 antag conf	MCHR1 antagonist
CC1CN(CC(O)COC(c2ccc(Cl)cc2)c2ccc(Cl)cc2)CC(C)O1 (stereo unspecified)	24.2	-0.2	-68.6	2.4	21.0*	8.9	40.2*
COc1ccc(C(=O)CSc2n[nH]c(=O)[nH]c2=O)cc1	-4.7	8.5	2.4	11.5	-1.5	x	x
CC1CC(C)(C)CC2(C1)NC(=O)N(CC(=O)N(C)Cc1nc3ccccc3c(=O)[nH]1)C2=O (stereo unspecified)	x	x	x	-7.7	x	x	x
CN1CCN(CC(=O)Nc2c(C(=O)C3CC3)oc3ccccc23)CC1	25.8	-5.2	2.8	4.8	21.1*	1.5	10.3
COc1ccccc1-n1ccnc1SCC(=O)NCC1CCCO1 (stereo unspecified)	-9.6	-5.1	-0.5	1.9	-12.8	x	x
Nc1ccc2nc3c(=O)n(CCc4ccccc4)c(=O)[nH]c3nc2c1	-2.5	-12.9	19.4	-7.3	7.3	x	x
CC1CCN(S(=O)(=O)c2cc(C(=O)NC3(C)CCS(=O)(=O)C3)ccc2Br)CC1 (stereo unspecified)	x	x	x	3.4	x	x	x
COc1ccc(-n2c(C)cc(/C=C3\C(=O)NN(c4ccccc4)C3=O)c2C)cc1	-3.8	3.8	1.0	14.2	-4.1	x	x
O=C(Nc1ccc([N+](=O)[O-])cc1)c1ccc(Cn2cc([N+](=O)[O-])cn2)cc1	5.8	4.2	5.5	21.0	23.8*	66.5*	72.2*
Cc1cccc(C)c1NC(=O)CNC(=O)CN1C(=O)NC2(CCc3ccccc32)C1=O (stereo unspecified)	x	x	x	-3.0	x	x	x
S=C(NCc1ccccc1)Nc1ccc(Oc2ccccc2)cc1	-11.3	-1.9	-3.9	5.3	27.7*	15.3	28.7*
CN(CCCNC(=O)CCC(=O)N1CCOc2ccccc21)Cc1ccccc1	2.9	-15.7	14.7	12.6	-5.6	x	x
CN(C)C1=NC[C@H](Cc2ccccc2)N1CC1CCC(C(C)(C)C)CC1 (stereo partly specified)	-1.4	7.5	-102.3	11.2	44.8*	40.9*	21.1
CC(C)CC[n+]1ccn(-c2nc3ccccc3nc2[N-]S(=O)(=O)c2ccccc2)c1	-27.6	-7.8	-1.9	-3.5	-12.7	x	x
COc1ccccc1C(=O)NC(C(=O)NCCc1nc2ccccc2[nH]1)=C(C)C	-20.1	2.0	4.4	4.7	-5.0	x	x
Cc1ccc(C)c(N2CCN(S(=O)(=O)c3ccc4c(c3)NC(=O)CS4)CC2)c1	-30.0	5.5	-18.1	-0.3	-5.5	x	x
O=C(Nc1ncccc1O)c1ccc(Oc2ccccc2)cc1	-11.7	-15.4	7.4	0.2	35.2*	8.6	16.0
Cc1ccc(-n2cccn2)c(CN2CCCC(C(=O)c3sccc3C)C2)c1 (stereo unspecified)	7.8	5.3	-19.7	-0.1	33.2*	39.0*	40.8*
O=C(CC(C(=O)N1CCc2ccccc21)n1ccnc1)NCC1CCCO1 (stereo unspecified)	-3.1	-0.3	-3.5	-10.6	24.3*	3.9	4.1
CC(NC(=S)Nc1ccc(F)cc1)C(c1cccs1)N1CCOCC1 (stereo unspecified)	-11.7	-4.9	7.6	0.1	22.9*	20.6	-7.1
CC(=O)c1ccc(NC(=O)c2ccc(NC(=O)c3ccco3)cc2)cc1	-7.4	14.6	-15.1	16.3	0.9	x	x
C(#Cc1ccccc1)C[N+]1(CC#Cc2ccccc2)CCCCC1	7.3	-11.9	-29.4	2.2	-4.2	x	x
CCCCn1c(=N)n(CC(O)COc2ccccc2)c2ccccc21 (stereo unspecified)	12.9	-0.7	-17.0	13.2	9.7	x	x
CC12CCC(=O)N1C(C(=O)NCc1ccccc1F)CS2 (stereo unspecified)	x	1.7	x	17.4	x	x	x
O=C(Cc1ccccc1)Nc1scc(-c2ccccc2)c1C(=O)N1CCOCC1	-25.4	2.9	7.8	-1.8	6.5	x	x
SMILES	FID counter	EBNA-1 inhibitor	NS3 helicase inh	ZTA DNA inh	GPR7 antagonist	GPR7 antag conf	MCHR1 antagonist
COc1ccc(NS(=O)(=O)c2ccc(NC(=O)CCNS(=O)(=O)c3ccc(C)cc3)cc2)cc1	-11.5	3.5	-15.1	-15.9	26.6*	60.7*	50.2*
C#CCOCCOCCOCCNc1nc(N2CCN(C(=O)[C@H](Cc3ccc(O)cc3)n3cc([C@@H](N)CC(C)C)nn3)CC2)nc(N2CCN(C(=O)[C@H](Cc3ccc(O)cc3)n3cc([C@@H](N)CC(C)C)nn3)CC2)n1	56.8*	-14.4	-31.9	-12.3	31.2*	-6.8	5.2
COc1ccc(-n2nc(C(=O)NCC(=O)N3CCC(C(N)=O)CC3)c3ccccc3c2=O)cc1	-11.9	-4.2	3.3	-17.5	-8.3	x	x
COc1ccc(Cl)cc1NC(=O)CNc1ccccc1CN(C)C1CCCCC1	20.1	-12.3	-87.2	-2.0	26.5*	35.0*	46.9*
COc1ccc(N(CC(=O)NCc2ccc(Cl)cc2)S(=O)(=O)c2ccccc2[N+](=O)[O-])c(OC)c1	-9.2	-13.0	12.2	10.9	37.4*	34.0*	37.6*
Cc1ccc(C)c(OCC(=O)Nc2ccc(S(=O)(=O)Nc3ncccn3)cc2)c1	-27.7	-10.5	16.0	6.4	-10.5	x	x
CS(=O)(=O)c1ccc2nc(NC(=O)CCS(=O)(=O)c3ccccc3)sc2c1	-8.8	5.5	5.2	11.0	-14.5	x	x
O=C(CSc1n[nH]c(=O)[nH]c1=O)c1ccc([N+](=O)[O-])cc1	4.0	-4.0	5.5	-11.1	25.9*	-3.9	-6.2
CCCCN(C(=O)c1ccccc1OCc1ccc(F)cc1)c1c(N)n(CCC)c(=O)[nH]c1=O	-43.5	-2.8	5.6	11.3	30.4*	16.4	9.2
CCCCn1c(N)c(N(CC(C)C)C(=O)CCNC(=O)c2ccccc2Cl)c(=O)[nH]c1=O	x	-8.6	x	11.1	x	x	x
O=C(NCCCN1CCOCC1)c1ccccc1N1C(=O)[C@@H]2Cc3c([nH]c4ccccc34)C(c3cccc(Cl)c3)N2C1=O (stereo partly specified)	13.4	-18.3	-114.9	-0.8	26.9*	25.5*	34.7*
NCCSc1c(-c2ccccc2)[nH]c2ccccc12	5.4	-5.4	-43.7	11.1	21.0*	19.3	22.6*
O=C(Cc1ccccc1)N/N=C/C=C/c1ccccc1[N+](=O)[O-]	-7.4	8.7	-14.0	-2.5	-9.3	x	x
Cc1ccc(-n2nnnc2SCC(=O)Nc2ccc3c(c2)OCCO3)cc1C	-7.2	-3.6	-4.4	-2.7	21.4*	9.4	5.2
Cc1ccccc1OCCNC(=O)/C=C/c1ccc([N+](=O)[O-])cc1	-4.2	2.7	-4.8	15.0	9.8	x	x
C=CCn1cc(CN2CCC(C(=O)Nc3cccc(-c4cccc(Cl)c4)c3)CC2)c(C)n1	40.8*	-18.3	-72.4	-11.7	40.7*	40.7*	58.2*
Cc1nn2c(NCCCN(C)C)c3c(nc2c1-c1ccccc1)CCCC3	33.6	-9.0	-35.3	2.2	30.1*	17.9	23.4*
COc1cc(C(=O)NCc2nnc(SCC(=O)N3CCc4ccccc43)o2)cc(OC)c1OC	-1.8	6.2	-3.5	-10.0	29.7*	0.0	-15.3
COc1ccc(CCNC(=O)COC(=O)C2CC2C)cc1OC (stereo unspecified)	x	x	x	12.1	x	x	x
Cc1cnc(C(=O)Oc2ccc(-c3ccccc3)cc2)cn1	-28.1	5.6	-12.0	7.2	3.5	x	x
Cc1nonc1C(=O)N1CCCC(Nc2ccc(C(C)C)cc2)C1 (stereo unspecified)	-24.9	-11.2	-7.8	4.5	24.6*	5.4	26.2*
CC1CN(c2oc(COc3ccc(Cl)cc3Cl)nc2C#N)CC(C)O1 (stereo unspecified)	-15.4	-26.3	-9.5	-5.5	40.2*	23.9*	27.7*
